Reference: ChEMBL document CHEMBL1122418, “Synthesis of 3-hydroxy-3-cyclohexylbutyric acid derivatives. 2. Cyclic analogues of mevalonic acid” (1983)

How the values were obtained:
Type in all cases: functional
[1] = species on record: Rattus norvegicus; assay: Percent inhibition of [14C]acetate incorporation into CO2, after incubation with rat liver slices at 5x10E-4 M concentration
Method in brief: (§1)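 Rat liver slices (250 mg) incubated in 4 mL Krebs-Ringer bicarbonate buffer, pH 7.4, with 4 mM [2-14C]acetate, with or without test compound; label recovered in CO2, long-chain fatty acids and cholesterol measured and inhibition calculated against untreated slices. Values are arithmetic means of three determinations.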

[2] = species on record: Rattus norvegicus; assay: Percent inhibition of [14C]acetate incorporation into long-chain fatty acids, after incubation with rat liver slices at 5x10E-3 M concentration; method in brief: as §1
[3] = species on record: Rattus norvegicus; assay: Percent inhibition of [14C]acetate incorporation into cholesterol, after incubation with rat liver slices at 5x10E-4 M concentration; method in brief: as §1
[4] = species on record: Rattus norvegicus; assay: Percent inhibition of [14C]acetate incorporation into long-chain fatty acids, after incubation with rat liver slices at 5x10E-4 M concentration; method in brief: as §1
[5] = species on record: Rattus norvegicus; assay: Percent inhibition of [14C]acetate incorporation into CO2, after incubation with rat liver slices at 5x10E-3 M concentration; method in brief: as §1
[6] = species on record: Rattus norvegicus; assay: Percent inhibition of [14C]acetate incorporation into cholesterol, after incubation with rat liver slices at 5x10E-3 M concentration; method in brief: as §1

SMILES | inhibition at 500 µM [1] [%] | inhibition at 5000 µM [2] [%] | inhibition at 500 µM [3] [%] | inhibition at 500 µM [4] [%] | inhibition at 5000 µM [5] [%] | inhibition at 5000 µM [6] [%]
CC1CC(=O)O[C@H]2CCCC[C@@H]12 (some centres undefined) | 10 | 62 | 10 | 10 | 24 | 39
CC(O)(CC(=O)O)C1CCCCC1 (centres undefined) [CYCLOBUTOIC ACID] | 62 |  | 32 | 72 |  | 
CC1(O)CC(=O)O[C@H]2CCCC[C@H]21 (some centres undefined) | 10 | 47 | 10 | 10 | 37 | 22
CC(O)(CC(=O)O)[C@@H]1CCCC[C@@H]1O (some centres undefined) | 10 | 68 | 10 | 10 | 62 | 50
CO[C@H]1CCCC[C@H]1C(C)(O)CC(=O)O (some centres undefined) | 39 |  | 25 | 57 |  | 
